Laboratory results taken from ChEMBL document CHEMBL1139444, “Oxazolidinone: search for highly potent antibacterial” (2004).
≈ marks a conversion by molar mass, not a printed value.

What was measured:
Type in all cases: functional
[1] = tested on: Staphylococcus epidermidis; assay: Minimum inhibitory concentration against Staphylococcus epidermidis MTCC 155
Procedure, shortened: (§1)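 Microbroth dilution MIC determination, with results expressed in μg/mL. Where run in triplicate, the highest MIC of the three replicates is the value reported.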

[2] = tested on: Bacillus pumilus; assay: Minimum inhibitory concentration against Bacillus pumilus MTCC 1607; procedure, shortened: as §1
[3] = tested on: Bacillus cereus; assay: Minimum inhibitory concentration against Bacillus cereus MTCC 430; procedure, shortened: as §1
[4] = tested on: Enterococcus faecalis; assay: Minimum inhibitory concentration against Enterococcus faecalis MTCC 439; procedure, shortened: as §1
[5] = tested on: Streptococcus pyogenes; assay: Minimum inhibitory concentration against Streptococcus pyogenes MTCC 442; procedure, shortened: as §1
[6] = tested on: Staphylococcus aureus; assay: Minimum inhibitory concentration against Staphylococcus aureus MTCC 96; procedure, shortened: as §1
[7] = tested on: Staphylococcus aureus; assay: Minimum inhibitory concentration against Staphylococcus aureus ATCC 25923; procedure, shortened: as §1
[8] = tested on: Enterococcus faecalis; assay: Minimum inhibitory concentration against Enterococcus faecalis ATCC 14506; procedure, shortened: as §1
[9] = tested on: Klebsiella pneumoniae; assay: Minimum inhibitory concentration against Klebsiella pneumoniae ATCC 10031; procedure, shortened: as §1
[10] = tested on: Staphylococcus aureus; assay: Minimum inhibitory concentration against Staphylococcus aureus ATCC 14154; procedure, shortened: as §1
[11] = tested on: Staphylococcus aureus; assay: Minimum inhibitory concentration against Staphylococcus aureus ATCC 29213; procedure, shortened: as §1

| Compound | MIC [1] [µg/mL] | MIC [2] [µg/mL] | MIC [3] [µg/mL] | MIC [4] [µg/mL] | MIC [5] [µg/mL] | MIC [6] [µg/mL] | MIC [7] [µg/mL] | MIC [8] [µg/mL] | MIC [9] [µg/mL] | MIC [10] [µg/mL] | MIC [11] [µg/mL] |
| --- | --- | --- | --- | --- | --- | --- | --- | --- | --- | --- | --- |
| CC(=O)NC[C@H]1CN(c2ccc(N3CCN(C(=O)/C=C/c4ccc(OS(C)(=O)=O)cc4)CC3)c(F)c2)C(=O)O1 | 8 (≈ 14.3 µM) | 4 (≈ 7.14 µM) | 1 (≈ 1.78 µM) | 4 (≈ 7.14 µM) | 2 (≈ 3.57 µM) | 8 (≈ 14.3 µM) |  |  |  |  |  |
| CC(=O)NC[C@H]1CN(c2ccc(N3CCN(C(=O)/C=C/c4ccc(-c5ccccc5)cc4)CC3)c(F)c2)C(=O)O1 | > 16 | > 16 | > 16 | > 16 | > 16 | > 16 |  |  |  |  |  |
| CC(=O)NC[C@H]1CN(c2ccc(N3CCN(C(=O)/C=C/c4ccc(NC(C)=O)cc4)CC3)c(F)c2)C(=O)O1 | 4 (≈ 7.64 µM) | 8 (≈ 15.3 µM) | 4 (≈ 7.64 µM) | 4 (≈ 7.64 µM) | 8 (≈ 15.3 µM) | 8 (≈ 15.3 µM) |  |  |  |  |  |
| CC(=O)NC[C@H]1CN(c2ccc(N3CCN(C(=O)/C=C/c4ccc(F)cc4)CC3)c(F)c2)C(=O)O1 | 2 (≈ 4.13 µM) | 4 (≈ 8.26 µM) | 4 (≈ 8.26 µM) | 4 (≈ 8.26 µM) | 8 (≈ 16.5 µM) | 16 (≈ 33 µM) |  |  |  |  |  |
| CC(=O)NC[C@H]1CN(c2ccc(N3CCN(C(=O)/C=C/c4ccc([N+](=O)[O-])cc4)CC3)c(F)c2)C(=O)O1 | 4 (≈ 7.82 µM) | 2 (≈ 3.91 µM) | 1 (≈ 1.95 µM) | 4 (≈ 7.82 µM) | 1 (≈ 1.95 µM) | 4 (≈ 7.82 µM) |  |  |  |  |  |
| CC(=O)NC[C@H]1CN(c2ccc(N3CCOCC3)c(F)c2)C(=O)O1 [LINEZOLID] | 2 (≈ 5.93 µM) | 1 (≈ 2.96 µM) | 2 (≈ 5.93 µM) |  | 0.5 (≈ 1.48 µM) |  |  |  | > 16 |  |  |
| CC(=O)NC[C@H]1CN(c2ccc(N3CCN(C(=O)/C=C/c4ccc(O)c(O)c4)CC3)c(F)c2)C(=O)O1 | 4 (≈ 8.02 µM) | 8 (≈ 16 µM) | 16 (≈ 32.1 µM) | 8 (≈ 16 µM) | 16 (≈ 32.1 µM) | 8 (≈ 16 µM) |  |  |  |  |  |
| CC(=O)NC[C@H]1CN(c2ccc(N3CCN(C(=O)/C=C/c4ccc5c(c4)OCO5)CC3)c(F)c2)C(=O)O1 | 1 (≈ 1.96 µM) | 1 (≈ 1.96 µM) | 1 (≈ 1.96 µM) | 1 (≈ 1.96 µM) | 2 (≈ 3.92 µM) | 2 (≈ 3.92 µM) | 4 (≈ 7.84 µM) | 2 (≈ 3.92 µM) | > 16 | 2 (≈ 3.92 µM) | 4 (≈ 7.84 µM) |
| CC(=O)NC[C@H]1CN(c2ccc(N3CCN(C(=O)/C=C/c4ccc(F)c(F)c4)CC3)c(F)c2)C(=O)O1 | > 16 | 16 (≈ 31.8 µM) | 4 (≈ 7.96 µM) | > 16 | 4 (≈ 7.96 µM) | > 16 |  |  |  |  |  |
| CC(=O)NC[C@H]1CN(c2ccc(N3CCN(C(=O)CO)CC3)c(F)c2)C(=O)O1 [EPEREZOLID] | 1 (≈ 2.54 µM) | 2 (≈ 5.07 µM) | 2 (≈ 5.07 µM) | 4 (≈ 10.1 µM) | 4 (≈ 10.1 µM) |  | 4 (≈ 10.1 µM) | 2 (≈ 5.07 µM) | > 16 | 4 (≈ 10.1 µM) | 4 (≈ 10.1 µM) |
| CC(=O)NC[C@H]1CN(c2ccc(N3CCN(C(=O)/C=C/c4ccc(OC(=O)C(C)(C)C)cc4)CC3)c(F)c2)C(=O)O1 | 4 (≈ 7.06 µM) | 8 (≈ 14.1 µM) | 16 (≈ 28.2 µM) | 8 (≈ 14.1 µM) | > 16 | > 16 |  |  |  |  |  |

More lines, now with the values ahead:

| MIC [1] [µg/mL] | MIC [2] [µg/mL] | MIC [3] [µg/mL] | MIC [4] [µg/mL] | MIC [5] [µg/mL] | MIC [6] [µg/mL] | MIC [7] [µg/mL] | MIC [8] [µg/mL] | MIC [9] [µg/mL] | MIC [10] [µg/mL] | MIC [11] [µg/mL] | Compound |
| --- | --- | --- | --- | --- | --- | --- | --- | --- | --- | --- | --- |
| 1 (≈ 2.01 µM) | 2 (≈ 4.03 µM) | 2 (≈ 4.03 µM) | 4 (≈ 8.06 µM) | 4 (≈ 8.06 µM) | 4 (≈ 8.06 µM) |  |  |  |  |  | COc1ccc(/C=C/C(=O)N2CCN(c3ccc(N4C[C@H](CNC(C)=O)OC4=O)cc3F)CC2)cc1 |
| 0.25 (≈ 0.518 µM) | 0.5 (≈ 1.04 µM) | 0.5 (≈ 1.04 µM) | 0.5 (≈ 1.04 µM) | 0.5 (≈ 1.04 µM) | 2 (≈ 4.14 µM) | 1 (≈ 2.07 µM) | 0.5 (≈ 1.04 µM) | > 16 | 2 (≈ 4.14 µM) | 1 (≈ 2.07 µM) | C/C(S)=N/C[C@H]1CN(c2ccc(N3CCN(C(=O)/C=C/c4ccccc4)CC3)c(F)c2)C(=O)O1 |
| 1 (≈ 1.9 µM) | 0.25 (≈ 0.475 µM) | 0.25 (≈ 0.475 µM) | 8 (≈ 15.2 µM) | 4 (≈ 7.6 µM) | 1 (≈ 1.9 µM) | 0.5 (≈ 0.95 µM) | 0.25 (≈ 0.475 µM) | 2 (≈ 3.8 µM) | 1 (≈ 1.9 µM) | 1 (≈ 1.9 µM) | C/C(S)=N/C[C@H]1CN(c2ccc(N3CCN(C(=O)/C=C/c4ccc5c(c4)OCO5)CC3)c(F)c2)C(=O)O1 |
| 0.25 (≈ 0.518 µM) | 0.5 (≈ 1.04 µM) | 0.5 (≈ 1.04 µM) | 1 (≈ 2.07 µM) | 2 (≈ 4.14 µM) | 2 (≈ 4.14 µM) | 4 (≈ 8.29 µM) | 1 (≈ 2.07 µM) | > 16 | 4 (≈ 8.29 µM) | 1 (≈ 2.07 µM) | CC(=O)NC[C@H]1CN(c2ccc(N3CCN(C(=O)/C=C/c4cccc(O)c4)CC3)c(F)c2)C(=O)O1 |
| ≤ 0.12 | 0.25 (≈ 0.501 µM) | 0.25 (≈ 0.501 µM) | 1 (≈ 2.01 µM) | 0.5 (≈ 1 µM) | 0.25 (≈ 0.501 µM) | 0.25 (≈ 0.501 µM) | 0.25 (≈ 0.501 µM) | 4 (≈ 8.02 µM) | 0.5 (≈ 1 µM) | 0.5 (≈ 1 µM) | C/C(S)=N/C[C@H]1CN(c2ccc(N3CCN(C(=O)/C=C/c4ccc(O)cc4)CC3)c(F)c2)C(=O)O1 |
| 0.25 (≈ 0.474 µM) | 1 (≈ 1.9 µM) | 1 (≈ 1.9 µM) | 0.25 (≈ 0.474 µM) | 0.5 (≈ 0.948 µM) | 1 (≈ 1.9 µM) | 2 (≈ 3.79 µM) | 0.5 (≈ 0.948 µM) | > 16 | 1 (≈ 1.9 µM) | 2 (≈ 3.79 µM) | N=C(S)NC[C@H]1CN(c2ccc(N3CCN(C(=O)/C=C/c4ccc5c(c4)OCO5)CC3)c(F)c2)C(=O)O1 |
| 0.5 (≈ 1.07 µM) | 1 (≈ 2.14 µM) | 1 (≈ 2.14 µM) | 2 (≈ 4.29 µM) | 2 (≈ 4.29 µM) | 4 (≈ 8.57 µM) | 2 (≈ 4.29 µM) | 1 (≈ 2.14 µM) | > 16 | 4 (≈ 8.57 µM) | 4 (≈ 8.57 µM) | CC(=O)NC[C@H]1CN(c2ccc(N3CCN(C(=O)/C=C/c4ccccc4)CC3)c(F)c2)C(=O)O1 |
| 1 (≈ 2.07 µM) | 1 (≈ 2.07 µM) | 0.25 (≈ 0.517 µM) | 0.5 (≈ 1.03 µM) | 0.25 (≈ 0.517 µM) | 1 (≈ 2.07 µM) | 2 (≈ 4.14 µM) | 0.5 (≈ 1.03 µM) | 8 (≈ 16.5 µM) | 2 (≈ 4.14 µM) | 1 (≈ 2.07 µM) | NC(=S)NC[C@H]1CN(c2ccc(N3CCN(C(=O)/C=C/c4ccccc4)CC3)c(F)c2)C(=O)O1 |
| 0.5 (≈ 0.999 µM) | 0.5 (≈ 0.999 µM) | 0.5 (≈ 0.999 µM) | 0.5 (≈ 0.999 µM) | 2 (≈ 4 µM) | 1 (≈ 2 µM) | 4 (≈ 7.99 µM) | 2 (≈ 4 µM) | > 16 | 1 (≈ 2 µM) | 4 (≈ 7.99 µM) | C/C(S)=N/C[C@H]1CN(c2ccc(N3CCN(C(=O)/C=C/c4ccc(F)cc4)CC3)c(F)c2)C(=O)O1 |
| 1 (≈ 1.95 µM) | 2 (≈ 3.9 µM) | 2 (≈ 3.9 µM) | 2 (≈ 3.9 µM) | 16 (≈ 31.2 µM) | 16 (≈ 31.2 µM) |  |  |  |  |  | CSc1ccc(/C=C/C(=O)N2CCN(c3ccc(N4C[C@H](CNC(C)=O)OC4=O)cc3F)CC2)cc1 |
| 1 (≈ 1.72 µM) | 2 (≈ 3.43 µM) | 2 (≈ 3.43 µM) | 2 (≈ 3.43 µM) | 4 (≈ 6.87 µM) | 4 (≈ 6.87 µM) |  |  |  |  |  | CC(=O)NC[C@H]1CN(c2ccc(N3CCN(C(=O)/C=C/c4ccc(OC(C)=O)c(OC(C)=O)c4)CC3)c(F)c2)C(=O)O1 |
| 0.5 (≈ 1.04 µM) | 1 (≈ 2.08 µM) | 1 (≈ 2.08 µM) | 1 (≈ 2.08 µM) | 2 (≈ 4.15 µM) | 1 (≈ 2.08 µM) |  |  |  |  |  | CC(=O)NC[C@H]1CN(c2ccc(N3CCN(C(=O)/C=C/c4ccc(N)cc4)CC3)c(F)c2)C(=O)O1 |
| 0.25 (≈ 0.518 µM) | 1 (≈ 2.07 µM) | 0.5 (≈ 1.04 µM) | 1 (≈ 2.07 µM) | 2 (≈ 4.14 µM) | 2 (≈ 4.14 µM) | 1 (≈ 2.07 µM) | 2 (≈ 4.14 µM) | > 16 | 2 (≈ 4.14 µM) | 2 (≈ 4.14 µM) | CC(=O)NC[C@H]1CN(c2ccc(N3CCN(C(=O)/C=C/c4ccc(O)cc4)CC3)c(F)c2)C(=O)O1 |
